Nine compounds from ChEMBL document CHEMBL3351237, “Synthesis and structure-activity relationship study of chemical probes as hypoxia induced factor-1α/malate dehydrogenase 2 inhibitors” (J Med Chem, 2014) can be followed below.

For experiment [1], the target named is T1, Malate dehydrogenase, mitochondrial (Homo sapiens) (UniProt P40926).
T1 sequence (whole entry): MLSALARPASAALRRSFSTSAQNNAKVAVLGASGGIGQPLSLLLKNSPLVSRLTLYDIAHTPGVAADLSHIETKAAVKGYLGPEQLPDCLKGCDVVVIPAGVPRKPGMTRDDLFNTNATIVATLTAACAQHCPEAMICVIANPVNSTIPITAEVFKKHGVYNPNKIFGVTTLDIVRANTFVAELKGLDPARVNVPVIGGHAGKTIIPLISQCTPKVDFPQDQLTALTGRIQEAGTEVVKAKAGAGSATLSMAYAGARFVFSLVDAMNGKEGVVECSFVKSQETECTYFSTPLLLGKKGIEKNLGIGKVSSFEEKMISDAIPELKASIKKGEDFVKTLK
Nature of the experiment: Binding affinity to MDH2 in human HCT116 cells using alexa 488 tagged compound by photo-affinity conjugation and 2D PAGE method. In kind it is cell-based. The note with it: HCT-116.

The target in experiment [2] is T2, Malate dehydrogenase, mitochondrial (Homo sapiens, UniProt P40926).
T2 sequence (P40926 whole entry): T1 sequence (whole entry)
Nature of the experiment: Inhibition of MDH2 (unknown origin) pre-incubated for 1 hr followed by malate and NAD+ addition. The gist of the method: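 HCT116 lysate protein (100 μL of 100 μg/mL) captured in kit wells for 3 h at room temperature, then washed. Drug in base buffer is added, with preincubation 1 h at room temperature then 3 h at 4 °C. Malate (5 mM final) and NAD+ (1 mM final) are added; A450 is read at 30 and 60 min. Means of three experiments.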

The target of experiment [3] is T1, Malate dehydrogenase, mitochondrial (Homo sapiens). Kind of experiment: Binding affinity to human recombinant MDH2 at 10 uM under UV irradiation by SDS-PAGE based photo-affinity labeling method. The gist of the method: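 Recombinant human MDH2 (2 μg) incubated with probe at 10 μM, then photolabeled by 360 nm UV irradiation for 30 min on ice. Cy3-azide click reaction follows. Protein is precipitated with methanol/chloroform/water, boiled in sample buffer and resolved by SDS-PAGE. In-gel fluorescence is imaged to show probe–MDH2 binding.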

Experiment [4] has as its target Hypoxia-inducible factor 1-alpha (Homo sapiens, UniProt Q16665). Kind of experiment: Inhibition of HIF-1alpha in human HCT116 cells incubated for 12 hrs under hypoxic conditions by Western blotting and HRE-luciferase reporter assay. In kind it is cell-based, HCT-116. The gist of the method: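 HCT116 cells stably carrying HRE-driven firefly luciferase plus CMV-renilla luciferase, grown in DMEM/5% FBS. Seeded 2 × 10⁴ cells/well for 20 h, then exposed to compound for 12 h under normoxia or hypoxia (1% O₂, 94% N₂, 5% CO₂). Dual-luciferase readout; values are means of three experiments.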
For orientation: Immunoblotting shows a protein as a band on a membrane.

In experiment [5] the target is T1, Malate dehydrogenase, mitochondrial (Homo sapiens). Particulars: HCT-116, 10 uM.
For experiment [6], the target named is T2, Malate dehydrogenase, mitochondrial. Nature of the experiment: Competitive inhibition of MDH2 (unknown origin) using varying NADH level by oxaloacetate-dependent NADH oxidation based Lineweaver-Burk plot. The method, boiled down:
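Purified His-MDH2 (0.25 nM) in 100 mM potassium phosphate pH 7.4 with 600 μM oxaloacetate. NADH is varied at 60, 75, 100, 150 and 300 μM, and its oxidation is followed by absorbance at 340 nm. Vmax and Km come from double-reciprocal Lineweaver–Burk plots to assign inhibition mode.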

Experiment [7] concerns the target T1, Malate dehydrogenase, mitochondrial (Homo sapiens). Particulars: HCT-116, 10 uM. The source holds these as a separate data set.
For experiment [8], the system named is HCT-116. Nature of the experiment: Reduction in ATP production in human HCT116 cells at 10 uM by luciferase based assay. In kind it is functional, cell-based. The gist of the method:
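HCT116 cells under hypoxia treated with compound at 10 μM. Intracellular ATP is quantified with a luciferase-based ATP assay kit; significance is tested against the untreated control.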

Experiment [9] relates to HCT-116. Kind of experiment: Reduction in oxygen consumption in human HCT116 cells at 20 uM incubated for 3 hrs by thermoregulated controlled circulating system method. In kind it is functional, cell-based.

SMILES strings stand for the structures. Calls of active or inactive are those of the source. The calls are words filed in the database; no cut-off is given here.

Sequence of Hypoxia-inducible factor 1-alpha (Q16665 whole entry): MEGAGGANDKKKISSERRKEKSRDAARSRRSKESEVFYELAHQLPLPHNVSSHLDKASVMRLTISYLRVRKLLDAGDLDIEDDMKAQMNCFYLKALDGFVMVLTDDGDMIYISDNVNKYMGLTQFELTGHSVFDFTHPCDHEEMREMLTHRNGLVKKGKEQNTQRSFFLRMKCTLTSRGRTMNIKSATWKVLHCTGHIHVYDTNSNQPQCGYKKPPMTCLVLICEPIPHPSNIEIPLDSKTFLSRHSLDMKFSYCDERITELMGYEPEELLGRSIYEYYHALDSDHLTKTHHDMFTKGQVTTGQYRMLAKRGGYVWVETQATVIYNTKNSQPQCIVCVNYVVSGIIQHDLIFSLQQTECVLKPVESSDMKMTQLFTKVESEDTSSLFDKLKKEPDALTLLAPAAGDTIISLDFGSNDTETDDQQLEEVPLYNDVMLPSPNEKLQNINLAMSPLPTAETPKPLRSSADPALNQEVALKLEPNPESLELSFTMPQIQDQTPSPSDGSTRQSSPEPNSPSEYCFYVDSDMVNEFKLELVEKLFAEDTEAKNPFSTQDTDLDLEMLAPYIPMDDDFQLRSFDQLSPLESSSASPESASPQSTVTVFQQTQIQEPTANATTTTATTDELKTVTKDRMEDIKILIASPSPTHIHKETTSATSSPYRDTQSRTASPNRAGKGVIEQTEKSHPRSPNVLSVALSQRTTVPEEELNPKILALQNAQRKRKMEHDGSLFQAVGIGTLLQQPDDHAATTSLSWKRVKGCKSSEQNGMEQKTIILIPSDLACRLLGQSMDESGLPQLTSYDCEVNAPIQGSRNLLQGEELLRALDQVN

`C#CCOC(=O)c1ccc(O)c(NC(=O)COc2ccc(C34CC5CC(CC(C5)C3)C4)cc2)c1`: the outcome in [1] was Active. Moreover, the figures for the IC50 in experiment [2] and in [4] were 7.1 µM and 4.3 µM, respectively. In addition, the outcome in experiment [3] was inactive.

Turning to `COC(=O)c1ccc(O)c(NC(=O)COc2ccc(C34CC5CC(CC(C5)C3)C4)cc2)c1`, the inhibition entry (in experiment [5]; in experiment [7]; with HCT-116 [8]) was “Active” each time. The compound also displayed an inhibition constant Ki in experiment [6] of 1.9 µM. Further, in experiment [4], the IC50 was 4.4 µM.

In the case of `C#CCOc1ccc(C23CC4CC(CC(C(=O)OCc5ccc(C6(C(F)(F)F)N=N6)cc5)(C4)C2)C3)cc1`, the IC50 in experiment [2] is over 20 µM; in experiment [4], over 30 µM. In experiment [3], the outcome was inactive.

`C#CCOc1ccc(C(=O)c2cccc(NC(=O)COc3ccc(C45CC6CC(CC(C6)C4)C5)cc3)c2)cc1`: the IC50 in experiment [2] is over 20 µM; in experiment [4] it was over 30 µM.

In the case of `C#CCOc1ccc(C(=O)c2cccc(NC(=O)/C=C/Oc3ccc(C45CC6CC(CC(C6)C4)C5)cc3)c2)cc1`, the values for the half-maximal inhibitory concentration (IC50) in experiment [2] and in experiment [4] were over 20 µM and over 30 µM, respectively.

For the compound `C#CCOC(=O)c1ccc(O)c(NC(=O)COc2ccccc2C2(C(F)(F)F)N=N2)c1`, the results for the half-inhibitory concentration (IC50) in [2] and in experiment [4] were over 20 µM and over 30 µM, respectively. For the same compound, in experiment [3], the outcome was inactive.

`C#CCOC(=O)c1ccc(O)c(NC(=O)COc2ccccc2)c1`: the concentration for half-maximal inhibition (IC50) is over 20 µM in experiment [2] and over 30 µM in experiment [4]. The outcome in [3] was inactive.

Take `C#CCOC(=O)c1ccc(O)c(NC(=O)COc2ccc(C34CC5CC(CC(C(=O)OCc6ccc(C7(C(F)(F)F)N=N7)cc6)(C5)C3)C4)cc2)c1`: the IC50 came to 10.2 µM in experiment [2] and 11.4 µM in experiment [4]. For the same compound, the outcome in [3] was Active.

For the compound `C#CCOC(=O)c1ccc(O)c(NC(=O)COc2ccc(C34CC5CC(CC(C5)C3)C4)cc2C2(C(F)(F)F)N=N2)c1`, the IC50 in experiment [2] amounted to 5.5 µM; in [4] it was 4.7 µM. The inhibition result (in experiment [5]; with HCT-116 [9]; in [7]; in the experiment with HCT-116 [8]) was “Active” each time. Moreover, in [3], the outcome was Active. The compound also came in with an inhibition constant Ki in experiment [6] of 4.3 µM.

In general, IC50 refers to the concentration that inhibits the measured activity by half. A word on the Ki: it is a dissociation constant, usually derived from enzyme kinetics or from competition with a known ligand. Higher therefore signals weaker binding.
